Laboratory results as given in ChEMBL document CHEMBL1137792, “The immobilization of gossypol derivative on N-polyvinylpyrrolidone increases its water solubility and modifies membrane-active properties” (J Med Chem, 2009).

Experiments:
[1] = Decrease in Wistar rat liver mitochondrial membrane fluidity assessed as rotational correlation times of spin probe at 0.15 uM by ESR; type: ADME, mitochondria, Mitochondria
Procedure, shortened: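 ESR of rat liver mitochondria (1 mg/mL protein) in 145 mM KCl, 10 mM Tris-HCl pH 7.4 with nitroxide spin probe added in ethanol to 10^-6 M final; 2 min incubation with compound (range 0.025-0.3 μM) before spectra; rotational correlation time τc derived. Mean ± SEM, n=9, three independent experiments.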

[2] = Effect on nonenergized Wistar rat liver mitochondrial membrane permeability assessed as increase in permeability to potassium ion at 20 uM; type: ADME, mitochondria, Mitochondria
Procedure, shortened: (§1)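 Passive swelling of nonenergized rat liver mitochondria (1.0 mg/mL protein) in iso-osmotic nitrate media, Tris-HNO3 pH 7.4, rotenone 0.33 μg/mL, 25 °C, stirred: KNO3 120 mM; Mg2+ and Ba2+ 80 mM; Ca2+ 40 mM with 120 mM sucrose. Absorbance decrease at 520 nm followed; swelling rates normalised to the K+ rate set as 1. Five recordings.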

[3] = Effect on nonenergized Wistar rat liver mitochondrial membrane permeability assessed as increase in permeability to Ba2+ ion at 20 uM; type: ADME, mitochondria, Mitochondria; procedure, shortened: as §1
[4] = Toxicity in human erythrocytes assessed as reduction of membrane fluidity by fluorescent anisotropy; type: cell-based; details: erythrocyte
Procedure, shortened: (§2)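 Human erythrocyte ghosts (hypotonic Tris-HCl/EDTA lysis) diluted in PBS pH 7.4, 2 min at 37 °C with compound (0.05-0.75 μM final), then DPH 1 μM final, 15 min dark at room temperature; steady-state anisotropy, excitation 348/emission 426 nm; ratio to no-compound control (Ai/A0). Mean ± SEM, n=8.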

[5] = Toxicity in Wistar rat erythrocytes assessed as induction of hemolysis at 50 uM; type: cell-based, Erythrocyte; details: read-out: Activity
Procedure, shortened: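 Freshly isolated, washed rat erythrocytes as 2% suspension in 140 mM NaCl, 10 mM Tris-citrate, 1 mM EDTA, pH 7.5, incubated 30 min at 37 °C with compound (20-100 μM range); spun at 1000g, supernatant OD540 read against water-lysed cells as 100%. Mean ± SEM, n=9.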

[6] = Effect on nonenergized Wistar rat liver mitochondrial membrane permeability assessed as increase in permeability to Ca2+ ion at 20 uM; type: ADME, mitochondria, Mitochondria; procedure, shortened: as §1
[7] = Effect on nonenergized Wistar rat liver mitochondrial membrane permeability assessed as increase in permeability to Mg2+ ion at 20 uM; type: ADME, mitochondria, Mitochondria; procedure, shortened: as §1
[8] = Drug binding to Wistar rat liver mitochondrial membrane assessed as [14C] labeled megosin after 5 mins; type: ADME, tissue-based; details: in vitro
Procedure, shortened: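 Mitochondria (10 mg protein/mL) incubated with 14C-labeled compound (10 nmol/mg protein, 9.45 mCi/mmol) plus 50-fold unlabeled (500 nmol/mg) at 22 °C with stirring; vacuum filtration through nitrocellulose, two water rinses, filters dried 24 h and counted by liquid scintillation; bound label expressed as cpm and % of total radioactivity. Mean ± SEM, n=12.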

[9] = Toxicity in human erythrocytes assessed as reduction of membrane fluidity at 0.4 uM by fluorescent anisotropy relative to untreated control; type: cell-based; details: erythrocyte; procedure, shortened: as §2

Activity [1]: 32.1 ×10⁻¹⁰ s | Activity [2]: Active | Activity [3]: Active | Activity [6]: Active | Activity [7]: Active | Drug uptake [8]: 88.2%
SMILES: Cc1cc2c(c(O)c1-c1c(C)cc3c(c1O)/C(=C/NCCS(=O)(=O)[O-])C(=O)C(O)=C3C(C)C)/C(=C/NCCS(=O)(=O)[O-])C(=O)C(O)=C2C(C)C.[Na+].[Na+] [MEGOSIN]
Activity [4]: Dose-dependent effect | hemolysis at 50 µM [5]: 68% | fold change (FC) [9]: 1.83
